Reference: ChEMBL document CHEMBL1828498, “Identification and characterization of a novel integrin-linked kinase inhibitor” (J Med Chem, 2011)
Active and inactive are the calls of the source. The rule behind the calls is not given here.

Legend:
[1] = target: T1, 3-phosphoinositide-dependent protein kinase 1 (Homo sapiens) (UniProt O15530); assay: Inhibition of PDK2 in human PC3 cells assessed as Akt Thr-308 dephosphorylation by Western blot analysis; assay type: functional, cell-based; settings: PC-3
T1 sequence (whole entry): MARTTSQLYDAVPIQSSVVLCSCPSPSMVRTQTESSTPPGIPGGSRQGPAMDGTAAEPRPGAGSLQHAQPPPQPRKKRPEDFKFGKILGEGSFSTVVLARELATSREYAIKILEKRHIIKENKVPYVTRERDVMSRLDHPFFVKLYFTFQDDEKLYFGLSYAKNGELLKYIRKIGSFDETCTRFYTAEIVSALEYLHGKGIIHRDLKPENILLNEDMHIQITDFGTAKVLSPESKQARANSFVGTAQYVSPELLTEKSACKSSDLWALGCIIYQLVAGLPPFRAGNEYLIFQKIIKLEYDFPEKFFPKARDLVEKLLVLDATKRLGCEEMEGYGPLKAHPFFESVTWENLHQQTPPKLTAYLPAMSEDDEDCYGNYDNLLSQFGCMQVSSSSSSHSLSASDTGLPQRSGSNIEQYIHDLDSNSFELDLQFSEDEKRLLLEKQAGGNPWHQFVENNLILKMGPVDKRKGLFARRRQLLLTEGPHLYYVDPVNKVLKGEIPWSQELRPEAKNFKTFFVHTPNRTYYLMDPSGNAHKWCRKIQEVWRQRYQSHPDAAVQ
Procedure, shortened: (§1)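 Cells exposed 24 h in 5% FBS medium, final DMSO 0.1%; lysed in 1% SDS/10 mM EDTA/50 mM Tris pH 8.1, equal protein on SDS-PAGE, nitrocellulose, primary antibody 1:1000 at 4°C for 2 h, HRP secondary 1:5000, ECL detection; blots representative of three independent experiments.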

[2] = test system: 3-phosphoinositide dependent protein kinase-2, PDK2; assay: Inhibition of PDK2 in human PC3 cells assessed as Akt Ser-473 dephosphorylation by Western blot analysis; assay type: functional, cell-based; settings: PC-3; procedure, shortened: as §1

inhibition [1]: inactive
SMILES: N#Cc1ccc(C(=O)N2CCN(c3ccc(-n4nc(C(F)(F)F)cc4-c4ccc5c(ccc6ccccc65)c4)cc3)CC2)cc1
inhibition [2]: inactive
